Experimental data reported in the M2OR odorant receptor database.

Legend:
Settings in all cases: stereoisomer not certain
UniProt Q8VF52 = molecular target: T1, UniProt Q8VF52
T1 sequence (whole entry): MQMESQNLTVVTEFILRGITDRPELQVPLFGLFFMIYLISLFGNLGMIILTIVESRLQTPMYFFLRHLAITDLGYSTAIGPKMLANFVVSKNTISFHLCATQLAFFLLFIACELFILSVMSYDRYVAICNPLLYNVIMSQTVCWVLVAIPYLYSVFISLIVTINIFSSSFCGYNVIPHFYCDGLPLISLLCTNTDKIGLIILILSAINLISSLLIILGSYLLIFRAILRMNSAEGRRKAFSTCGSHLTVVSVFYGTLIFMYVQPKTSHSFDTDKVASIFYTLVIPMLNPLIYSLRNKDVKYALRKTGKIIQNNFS
In short: (§1)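 Assay methods differ from source to source, frequently being transient luciferase assays in mammalian cell lines. For each receptor–molecule pair, the label responsive (active) applies when the original authors judged the measured signal statistically different from baseline, and non-responsive (inactive) applies otherwise.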

UniProt Q8VFM8 = molecular target: T2, UniProt Q8VFM8
T2 sequence (whole entry): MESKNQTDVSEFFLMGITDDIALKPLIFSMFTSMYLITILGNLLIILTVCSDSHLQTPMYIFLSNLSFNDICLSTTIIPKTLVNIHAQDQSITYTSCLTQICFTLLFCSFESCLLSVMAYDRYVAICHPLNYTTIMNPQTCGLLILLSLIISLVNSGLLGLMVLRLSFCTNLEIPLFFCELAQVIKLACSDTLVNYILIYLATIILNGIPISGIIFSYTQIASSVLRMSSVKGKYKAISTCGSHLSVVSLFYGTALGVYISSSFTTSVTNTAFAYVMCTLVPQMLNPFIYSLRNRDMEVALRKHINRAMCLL
In short: as §1

UniProt Q8VFP5 = molecular target: T3, UniProt Q8VFP5
T3 sequence (whole entry): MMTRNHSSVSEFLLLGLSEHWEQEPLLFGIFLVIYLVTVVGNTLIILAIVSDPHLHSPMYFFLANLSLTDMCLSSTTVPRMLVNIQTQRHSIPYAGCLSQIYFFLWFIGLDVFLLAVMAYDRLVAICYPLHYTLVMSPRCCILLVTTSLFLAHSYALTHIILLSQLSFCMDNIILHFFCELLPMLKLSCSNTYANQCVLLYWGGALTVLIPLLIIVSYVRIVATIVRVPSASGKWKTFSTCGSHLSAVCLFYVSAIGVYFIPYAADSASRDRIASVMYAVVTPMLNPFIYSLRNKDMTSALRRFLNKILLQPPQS
In short: as §1

UniProt Q8VG01 = molecular target: T4, UniProt Q8VG01
T4 sequence (whole entry): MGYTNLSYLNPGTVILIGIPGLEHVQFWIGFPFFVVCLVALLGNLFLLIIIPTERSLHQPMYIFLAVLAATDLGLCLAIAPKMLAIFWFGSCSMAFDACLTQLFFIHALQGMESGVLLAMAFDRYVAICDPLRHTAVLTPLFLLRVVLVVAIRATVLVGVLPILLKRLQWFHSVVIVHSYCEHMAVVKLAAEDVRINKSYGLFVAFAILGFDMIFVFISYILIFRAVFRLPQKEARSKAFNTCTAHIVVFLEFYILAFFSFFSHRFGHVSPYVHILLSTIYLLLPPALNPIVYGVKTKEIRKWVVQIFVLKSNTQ
In short: as §1

UniProt Q8VG27 = molecular target: T5, UniProt Q8VG27
T5 sequence (whole entry): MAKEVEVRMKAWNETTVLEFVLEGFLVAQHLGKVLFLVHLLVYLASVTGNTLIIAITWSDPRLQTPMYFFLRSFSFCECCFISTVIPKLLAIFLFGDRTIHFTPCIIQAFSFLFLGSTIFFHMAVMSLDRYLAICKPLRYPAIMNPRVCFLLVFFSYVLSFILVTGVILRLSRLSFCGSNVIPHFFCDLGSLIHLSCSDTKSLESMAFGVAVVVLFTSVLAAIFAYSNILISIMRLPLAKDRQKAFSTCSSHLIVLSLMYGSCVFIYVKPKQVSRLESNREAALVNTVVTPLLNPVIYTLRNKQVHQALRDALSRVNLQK
In short: as §1

UniProt Q8VG53 = molecular target: T6, UniProt Q8VG53
T6 sequence (whole entry): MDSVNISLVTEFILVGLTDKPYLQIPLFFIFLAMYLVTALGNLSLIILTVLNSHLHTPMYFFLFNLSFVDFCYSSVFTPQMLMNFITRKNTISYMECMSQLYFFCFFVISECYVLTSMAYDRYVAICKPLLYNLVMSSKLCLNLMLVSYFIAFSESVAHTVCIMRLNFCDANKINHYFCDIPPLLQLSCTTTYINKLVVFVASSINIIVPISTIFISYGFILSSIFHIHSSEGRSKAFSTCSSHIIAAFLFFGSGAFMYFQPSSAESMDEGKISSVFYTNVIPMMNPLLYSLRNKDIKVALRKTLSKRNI
In short: as §1

UniProt Q8VG64 = molecular target: T7, UniProt Q8VG64
T7 sequence (whole entry): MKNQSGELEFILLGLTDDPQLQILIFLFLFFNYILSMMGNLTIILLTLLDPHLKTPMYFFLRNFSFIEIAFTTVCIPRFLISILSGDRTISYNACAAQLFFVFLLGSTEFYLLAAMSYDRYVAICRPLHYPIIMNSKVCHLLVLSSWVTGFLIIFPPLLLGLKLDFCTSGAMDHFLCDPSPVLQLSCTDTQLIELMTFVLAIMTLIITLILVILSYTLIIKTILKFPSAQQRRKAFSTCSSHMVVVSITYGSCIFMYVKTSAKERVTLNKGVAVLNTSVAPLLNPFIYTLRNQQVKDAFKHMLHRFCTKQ
In short: as §1

UniProt Q8VGB9 = molecular target: T8, UniProt Q8VGB9
T8 sequence (whole entry): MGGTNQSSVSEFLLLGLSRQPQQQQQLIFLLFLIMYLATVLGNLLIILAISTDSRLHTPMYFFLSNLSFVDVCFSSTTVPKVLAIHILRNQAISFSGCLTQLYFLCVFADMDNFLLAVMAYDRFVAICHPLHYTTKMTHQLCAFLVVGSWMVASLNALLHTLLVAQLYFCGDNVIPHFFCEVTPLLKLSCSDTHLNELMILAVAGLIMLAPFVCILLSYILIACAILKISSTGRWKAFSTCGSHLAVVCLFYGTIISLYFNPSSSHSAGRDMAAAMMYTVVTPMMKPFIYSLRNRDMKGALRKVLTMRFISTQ
In short: as §1

UniProt Q8VGC6 = molecular target: T9, UniProt Q8VGC6
T9 sequence (whole entry): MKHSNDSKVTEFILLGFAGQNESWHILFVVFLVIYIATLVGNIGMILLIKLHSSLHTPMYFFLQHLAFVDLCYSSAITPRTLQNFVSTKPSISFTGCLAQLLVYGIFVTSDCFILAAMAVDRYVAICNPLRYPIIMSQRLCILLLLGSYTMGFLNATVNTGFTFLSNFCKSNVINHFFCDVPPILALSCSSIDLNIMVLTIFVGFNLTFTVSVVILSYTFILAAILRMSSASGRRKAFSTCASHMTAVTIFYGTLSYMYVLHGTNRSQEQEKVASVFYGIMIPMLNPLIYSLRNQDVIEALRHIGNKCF
In short: as §1

UniProt Q8VGJ3 = molecular target: T10, UniProt Q8VGJ3
T10 sequence (whole entry): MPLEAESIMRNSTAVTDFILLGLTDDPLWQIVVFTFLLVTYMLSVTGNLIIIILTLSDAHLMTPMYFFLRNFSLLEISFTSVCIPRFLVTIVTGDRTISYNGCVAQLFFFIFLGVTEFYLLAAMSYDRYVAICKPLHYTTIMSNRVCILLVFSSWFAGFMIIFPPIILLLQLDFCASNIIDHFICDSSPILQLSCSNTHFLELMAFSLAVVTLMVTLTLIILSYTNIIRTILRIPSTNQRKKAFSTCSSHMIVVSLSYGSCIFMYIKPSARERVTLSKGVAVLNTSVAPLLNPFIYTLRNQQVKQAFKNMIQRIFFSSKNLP
In short: as §1

| SMILES | odorant receptor agonist call (UniProt Q8VF52) | odorant receptor agonist call (UniProt Q8VFM8) | odorant receptor agonist call (UniProt Q8VFP5) | odorant receptor agonist call (UniProt Q8VG01) | odorant receptor agonist call (UniProt Q8VG27) | odorant receptor agonist call (UniProt Q8VG53) | odorant receptor agonist call (UniProt Q8VG64) | odorant receptor agonist call (UniProt Q8VGB9) | odorant receptor agonist call (UniProt Q8VGC6) | odorant receptor agonist call (UniProt Q8VGJ3) |
| --- | --- | --- | --- | --- | --- | --- | --- | --- | --- | --- |
| C=C(C)C1CC=C(C=O)CC1 (stereo not given) | inactive | inactive | inactive | inactive | inactive | inactive | inactive | active | inactive | inactive |
| CC(C=O)Cc1ccc2c(c1)OCO2 (stereo not given) | inactive | inactive | inactive | inactive | inactive | inactive | inactive | inactive | active | inactive |
